Experimental data from ChEMBL document CHEMBL4689842, “EUbOPEN Chemogenomics Library wave 1” (2021).

Columns and labels:
Format in all cases: toxicity, cell-based
Fibroblast = assay: Incucyte cell viability with human fibroblast; conditions: 10 µM, compound concentration 10 uM; further: filed as whole numbers so only -1 and 0 and 1 occur
HEK-293T [1] = assay: Incucyte cell viability with HEK293T; conditions: human, 10 µM, compound concentration 10 uM; further: filed as whole numbers so only -1 and 0 and 1 occur
HEK-293T [2] = assay: Multiplex assay against HEK293T; conditions: human;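 on Population Tubulin-Different-Phenotype (%): share of the cells with healthy nuclei that show this phenotype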
Procedure, shortened: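 Live cells were stained at seeding with Hoechst33342, BioTracker Green Microtubule Cytoskeleton Dye, MitoTracker Red and Annexin V Alexa Fluor 680, then imaged on a CQ1 microscope at 37°C and 5% CO2 after compound addition. CellPathfinder machine-learning gating split cells into Hoechst high-intensity objects or normal cells. Normal cells were split into healthy, pyknosed or fragmented nuclei, and pyknosed cells into mitotic or apoptotic. Tubulin, mitochondrial-mass and membrane-permeability phenotypes are per cents of healthy-nucleus cells.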

[3] = 0 h, replicate number 2, timepoint 0 hours
[4] = 12 h, replicate number 1, timepoint 12 hours
[5] = 18 h, replicate number 1, timepoint 18 hours
[6] = 24 h, replicate number 1, timepoint 24 hours
[7] = 12 h, 1 µM, compound concentration 1 uM, replicate 1
[8] = 12 h, 1 µM, compound concentration 1 uM, replicate 2
[9] = 12 h, 10 µM, compound concentration 10 uM, replicate 1
[10] = 12 h, 10 µM, compound concentration 10 uM, replicate 2
[11] = 24 h, 1 µM, compound concentration 1 uM, replicate 1
[12] = 24 h, 1 µM, compound concentration 1 uM, replicate 2
[13] = 24 h, 10 µM, compound concentration 10 uM, replicate 1
[14] = 24 h, 10 µM, compound concentration 10 uM, replicate 2
[15] = 48 h, 1 µM, compound concentration 1 uM, replicate 1
[16] = 48 h, 1 µM, compound concentration 1 uM, replicate 2
[17] = 48 h, 10 µM, compound concentration 10 uM, replicate 1
[18] = 48 h, 10 µM, compound concentration 10 uM, replicate 2

SMILES: COc1cc2c(NC3CCN(C(C)C)CC3)nc(N3CCC(F)(F)CC3)nc2cc1OCCCN1CCCC1
- Growth Rate (Fibroblast; [3]): 0
- Growth Rate (Fibroblast; 6 h, replicate number 2, timepoint 6 hours): 1
- Growth Rate (Fibroblast; [4]): 1
- Growth Rate (Fibroblast; [5]): 1
- Growth Rate (Fibroblast; 18 h, replicate number 2, timepoint 18 hours): 0
- Growth Rate (Fibroblast; [6]): 1
- Growth Rate (Fibroblast; 24 h, replicate number 2, timepoint 24 hours): 0
- Growth Rate (HEK-293T [1]; [3]): 1
- Growth Rate (HEK-293T [1]; 6 h, replicate number 1, timepoint 6 hours): 0
- Growth Rate (HEK-293T [1]; [4]): 0
- Growth Rate (HEK-293T [1]; [5]): 0
- Growth Rate (HEK-293T [1]; [6]): 0
- Population Apoptotic (%) (HEK-293T [2]; [7]): 67%
- Population Fragmented Nuclei (%) (HEK-293T [2]; [7]): 16%
- Population Healthy Nuclei (%) (HEK-293T [2]; [7]): 32%
- Population Hoechst High Intensity Objects (%) (HEK-293T [2]; [7]): 19%
- Population Membrane Permeable-Phenotype (%) (HEK-293T [2]; [7]): 0%
- Population Mitochondria Different-Phenotype (%) (HEK-293T [2]; [7]): 96%
- Population Mitotic Cells (%) (HEK-293T [2]; [7]): 32%
- Population Normal (%) (HEK-293T [2]; [7]): 80%
- Population Pyknosed Nuclei (%) (HEK-293T [2]; [7]): 50%
- Population Tubulin-Different-Phenotype (%) (HEK-293T [2]; [7]): 76%
- Total Cell Count (HEK-293T [2]; [7]): 324
- Population Apoptotic (%) (HEK-293T [2]; [8]): 37%
- Population Fragmented Nuclei (%) (HEK-293T [2]; [8]): 8%
- Population Healthy Nuclei (%) (HEK-293T [2]; [8]): 40%
- Population Hoechst High Intensity Objects (%) (HEK-293T [2]; [8]): 6%
- Population Membrane Permeable-Phenotype (%) (HEK-293T [2]; [8]): 4%
- Population Mitochondria Different-Phenotype (%) (HEK-293T [2]; [8]): 56%
- Population Mitotic Cells (%) (HEK-293T [2]; [8]): 62%
- Population Normal (%) (HEK-293T [2]; [8]): 93%
- Population Pyknosed Nuclei (%) (HEK-293T [2]; [8]): 51%
- Population Tubulin-Different-Phenotype (%) (HEK-293T [2]; [8]): 48%
- Total Cell Count (HEK-293T [2]; [8]): 235
- Population Apoptotic (%) (HEK-293T [2]; [9]): 90%
- Population Fragmented Nuclei (%) (HEK-293T [2]; [9]): 8%
- Population Healthy Nuclei (%) (HEK-293T [2]; [9]): 26%
- Population Hoechst High Intensity Objects (%) (HEK-293T [2]; [9]): 18%
- Population Membrane Permeable-Phenotype (%) (HEK-293T [2]; [9]): 0%
- Population Mitochondria Different-Phenotype (%) (HEK-293T [2]; [9]): 100%
- Population Mitotic Cells (%) (HEK-293T [2]; [9]): 9%
- Population Normal (%) (HEK-293T [2]; [9]): 81%
- Population Pyknosed Nuclei (%) (HEK-293T [2]; [9]): 64%
- Population Tubulin-Different-Phenotype (%) (HEK-293T [2]; [9]): 98%
- Total Cell Count (HEK-293T [2]; [9]): 298
- Population Apoptotic (%) (HEK-293T [2]; [10]): 92%
- Population Fragmented Nuclei (%) (HEK-293T [2]; [10]): 7%
- Population Healthy Nuclei (%) (HEK-293T [2]; [10]): 24%
- Population Hoechst High Intensity Objects (%) (HEK-293T [2]; [10]): 6%
- Population Mitochondria Different-Phenotype (%) (HEK-293T [2]; [10]): 98%
- Population Mitotic Cells (%) (HEK-293T [2]; [10]): 7%
- Population Normal (%) (HEK-293T [2]; [10]): 93%
- Population Pyknosed Nuclei (%) (HEK-293T [2]; [10]): 68%
- Population Tubulin-Different-Phenotype (%) (HEK-293T [2]; [10]): 96%
- Total Cell Count (HEK-293T [2]; [10]): 245
- Population Apoptotic (%) (HEK-293T [2]; [11]): 61%
- Population Fragmented Nuclei (%) (HEK-293T [2]; [11]): 16%
- Population Healthy Nuclei (%) (HEK-293T [2]; [11]): 42%
- Population Hoechst High Intensity Objects (%) (HEK-293T [2]; [11]): 24%
- Population Membrane Permeable-Phenotype (%) (HEK-293T [2]; [11]): 1%
- Population Mitochondria Different-Phenotype (%) (HEK-293T [2]; [11]): 77%
- Population Mitotic Cells (%) (HEK-293T [2]; [11]): 38%
- Population Normal (%) (HEK-293T [2]; [11]): 75%
- Population Pyknosed Nuclei (%) (HEK-293T [2]; [11]): 41%
- Population Tubulin-Different-Phenotype (%) (HEK-293T [2]; [11]): 51%
- Total Cell Count (HEK-293T [2]; [11]): 348
- Population Apoptotic (%) (HEK-293T [2]; [12]): 39%
- Population Fragmented Nuclei (%) (HEK-293T [2]; [12]): 6%
- Population Healthy Nuclei (%) (HEK-293T [2]; [12]): 60%
- Population Hoechst High Intensity Objects (%) (HEK-293T [2]; [12]): 12%
- Population Membrane Permeable-Phenotype (%) (HEK-293T [2]; [12]): 4%
- Population Mitochondria Different-Phenotype (%) (HEK-293T [2]; [12]): 45%
- Population Mitotic Cells (%) (HEK-293T [2]; [12]): 60%
- Population Normal (%) (HEK-293T [2]; [12]): 87%
- Population Pyknosed Nuclei (%) (HEK-293T [2]; [12]): 33%
- Population Tubulin-Different-Phenotype (%) (HEK-293T [2]; [12]): 45%
- Total Cell Count (HEK-293T [2]; [12]): 272
- Population Apoptotic (%) (HEK-293T [2]; [13]): 85%
- Population Fragmented Nuclei (%) (HEK-293T [2]; [13]): 11%
- Population Healthy Nuclei (%) (HEK-293T [2]; [13]): 23%
- Population Hoechst High Intensity Objects (%) (HEK-293T [2]; [13]): 24%
- Population Membrane Permeable-Phenotype (%) (HEK-293T [2]; [13]): 0%
- Population Mitochondria Different-Phenotype (%) (HEK-293T [2]; [13]): 100%
- Population Mitotic Cells (%) (HEK-293T [2]; [13]): 14%
- Population Normal (%) (HEK-293T [2]; [13]): 75%
- Population Pyknosed Nuclei (%) (HEK-293T [2]; [13]): 65%
- Population Tubulin-Different-Phenotype (%) (HEK-293T [2]; [13]): 91%
- Total Cell Count (HEK-293T [2]; [13]): 324
- Population Apoptotic (%) (HEK-293T [2]; [14]): 95%
- Population Fragmented Nuclei (%) (HEK-293T [2]; [14]): 7%
- Population Healthy Nuclei (%) (HEK-293T [2]; [14]): 25%
- Population Hoechst High Intensity Objects (%) (HEK-293T [2]; [14]): 14%
- Population Membrane Permeable-Phenotype (%) (HEK-293T [2]; [14]): 1%
- Population Mitochondria Different-Phenotype (%) (HEK-293T [2]; [14]): 92%
- Population Mitotic Cells (%) (HEK-293T [2]; [14]): 4%
- Population Normal (%) (HEK-293T [2]; [14]): 85%
- Population Pyknosed Nuclei (%) (HEK-293T [2]; [14]): 67%
- Population Tubulin-Different-Phenotype (%) (HEK-293T [2]; [14]): 86%
- Total Cell Count (HEK-293T [2]; [14]): 244
- Population Apoptotic (%) (HEK-293T [2]; [15]): 55%
- Population Fragmented Nuclei (%) (HEK-293T [2]; [15]): 19%
- Population Healthy Nuclei (%) (HEK-293T [2]; [15]): 41%
- Population Hoechst High Intensity Objects (%) (HEK-293T [2]; [15]): 25%
- Population Membrane Permeable-Phenotype (%) (HEK-293T [2]; [15]): 4%
- Population Mitochondria Different-Phenotype (%) (HEK-293T [2]; [15]): 38%
- Population Mitotic Cells (%) (HEK-293T [2]; [15]): 44%
- Population Normal (%) (HEK-293T [2]; [15]): 75%
- Population Pyknosed Nuclei (%) (HEK-293T [2]; [15]): 38%
- Population Tubulin-Different-Phenotype (%) (HEK-293T [2]; [15]): 38%
- Total Cell Count (HEK-293T [2]; [15]): 368
- Population Apoptotic (%) (HEK-293T [2]; [16]): 17%
- Population Fragmented Nuclei (%) (HEK-293T [2]; [16]): 8%
- Population Healthy Nuclei (%) (HEK-293T [2]; [16]): 78%
- Population Hoechst High Intensity Objects (%) (HEK-293T [2]; [16]): 12%
- Population Membrane Permeable-Phenotype (%) (HEK-293T [2]; [16]): 7%
- Population Mitochondria Different-Phenotype (%) (HEK-293T [2]; [16]): 9%
- Population Mitotic Cells (%) (HEK-293T [2]; [16]): 82%
- Population Normal (%) (HEK-293T [2]; [16]): 87%
- Population Pyknosed Nuclei (%) (HEK-293T [2]; [16]): 12%
- Population Tubulin-Different-Phenotype (%) (HEK-293T [2]; [16]): 33%
- Total Cell Count (HEK-293T [2]; [16]): 508
- Population Apoptotic (%) (HEK-293T [2]; [17]): 89%
- Population Fragmented Nuclei (%) (HEK-293T [2]; [17]): 18%
- Population Healthy Nuclei (%) (HEK-293T [2]; [17]): 10%
- Population Hoechst High Intensity Objects (%) (HEK-293T [2]; [17]): 26%
- Population Membrane Permeable-Phenotype (%) (HEK-293T [2]; [17]): 3%
- Population Mitochondria Different-Phenotype (%) (HEK-293T [2]; [17]): 96%
- Population Mitotic Cells (%) (HEK-293T [2]; [17]): 10%
- Population Normal (%) (HEK-293T [2]; [17]): 73%
- Population Pyknosed Nuclei (%) (HEK-293T [2]; [17]): 70%
- Population Tubulin-Different-Phenotype (%) (HEK-293T [2]; [17]): 82%
- Total Cell Count (HEK-293T [2]; [17]): 347
- Population Apoptotic (%) (HEK-293T [2]; [18]): 94%
- Population Fragmented Nuclei (%) (HEK-293T [2]; [18]): 8%
- Population Healthy Nuclei (%) (HEK-293T [2]; [18]): 38%
- Population Hoechst High Intensity Objects (%) (HEK-293T [2]; [18]): 21%
- Population Membrane Permeable-Phenotype (%) (HEK-293T [2]; [18]): 5%
- Population Mitochondria Different-Phenotype (%) (HEK-293T [2]; [18]): 97%
- Population Mitotic Cells (%) (HEK-293T [2]; [18]): 5%
- Population Normal (%) (HEK-293T [2]; [18]): 78%
- Population Pyknosed Nuclei (%) (HEK-293T [2]; [18]): 53%
- Population Tubulin-Different-Phenotype (%) (HEK-293T [2]; [18]): 84%
- Total Cell Count (HEK-293T [2]; [18]): 232
